The nature of data set [1]: MRT in Wistar Han rat at 0.05 mg/kg, iv administered using cassette dosing by LC-MS/MS analysis. The class given is ADME, organism-based. Particulars: in vivo. The gist of the method:
(§1)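 Rat cassette PK: single IV dose of 0.05 mg/kg at 1 mL/kg, vehicle DMSO/PEG400/H2O 20/60/20, animals fasted. Reported values are the geometric mean of n = 2 or more.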

Data set [2] in a line: Unbound intrinsic clearance in rat hepatocytes incubated for 120 mins by LC-MS/MS analysis. The settings on record: 2 h. The class given is ADME, cell-based, Hepatocyte.
Data set [3] in a line: Unbound intrinsic clearance in human hepatocytes incubated for 120 mins by LC-MS/MS analysis. The class given is ADME, cell-based, Hepatocyte. The settings on record: 2 h.
Data set [4] is described as follows: Intrinsic clearance in Wistar Han rat at 0.5 mg/kg, iv or 1 mg/kg, po by LC-MS/MS analysis. The class given is ADME, organism-based. The settings on record: in vivo. The gist of the method: (§2)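 Rat 2 × 2 PK: IV arm at 0.5 mg/kg (1 mL/kg) and PO arm at 1 mg/kg (2 mL/kg), both in DMSO/PEG400/H2O 20/60/20. Reported values are the geometric mean of n = 2 or more.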

A short description of data set [5]: Unbound volume of distribution in Wistar Han rat at 0.5 mg/kg, iv or 1 mg/kg, po by LC-MS/MS analysis. Particulars: in vivo. The class given is ADME, organism-based. The method, boiled down:
as §2

The nature of data set [6]: MRT in Wistar Han rat at 0.5 mg/kg, iv or 1 mg/kg, po by LC-MS/MS analysis. The class given is ADME, organism-based. The settings on record: in vivo. The method, boiled down: as §2
Data set [7] in a line: Unbound clearance in Wistar Han rat at 0.05 mg/kg, iv administered using cassette dosing by LC-MS/MS analysis. The class given is ADME, organism-based. The settings on record: in vivo. The gist of the method: as §1
The nature of data set [8]: Drug metabolism in human hepatocytes assessed as oxidation of n-propyl group with aryl amide bond cleavage at 30 uM incubated up to 90 mins in presence of NADPH by MetID based LC/MS analysis. The class given is ADME, cell-based, Hepatocyte. The settings on record: 1.5 h.
The nature of data set [9]: Unbound volume of distribution in Wistar Han rat at 0.05 mg/kg, iv administered using cassette dosing by LC-MS/MS analysis. The class given is ADME, organism-based. Particulars: in vivo. The gist of the method: as §1
Data set [10] in a line: Drug metabolism in rat liver microsomes assessed as oxidation of n-propyl group at 30 uM incubated up to 45 mins in presence of NADPH by MetID based LC/MS analysis. The class given is ADME, Microsome. The settings on record: 0.75 h. On the technique in general: Liver microsomes are vesicles of endoplasmic reticulum, rich in cytochrome P450 enzymes.
The nature of data set [11]: Drug metabolism in human liver microsomes assessed as oxidation of n-propyl group at 30 uM incubated up to 45 mins in presence of NADPH by MetID based LC/MS analysis. The class given is ADME, Microsome. Particulars: 0.75 h.
Data set [12] is described as follows: Volume of distribution in Wistar Han rat at 0.05 mg/kg, iv administered using cassette dosing by LC-MS/MS analysis. Particulars: in vivo. The class given is ADME, organism-based. The method, boiled down:
as §1

Data set [13] in a line: Clearance in Wistar Han rat at 0.05 mg/kg, iv administered using cassette dosing by LC-MS/MS analysis. The settings on record: in vivo. The class given is ADME, organism-based. The method, boiled down:
as §1

The nature of data set [14]: Intrinsic clearance in Wistar Han rat at 0.05 mg/kg, iv administered using cassette dosing by LC-MS/MS analysis. The class given is ADME, organism-based. The settings on record: in vivo. The gist of the method:
as §1

As a reminder, the MRT is the average time that molecules of a dose stay in the body. As for `O=C(Nc1ccc(C2(C(=O)Nc3ccc(F)cc3)COC2)nc1)c1cccc(Cl)c1`, in data set [1], the MRT amounted to 3.2 h. In addition, the CL free in data set [2] was under 84 mL/min/kg; in data set [3] it was under 44 mL/min/kg.
On to `O=C(Nc1ccc(C2(C(=O)Nc3ccc(Cl)nc3)CCC2)cc1)c1cccc(Cl)c1`, for which the figures for the CL free in [2] and in data set [3] were 500 mL/min/kg and 1900 mL/min/kg, respectively.
On to `O=C(Nc1ccc(C2(C(=O)Nc3ccc(F)cc3)CCC2)cn1)c1cccc(Cl)c1`, for which the CL in data set [4] was 4500 mL/min/kg. Further, in data set [5], the Vdu stood at 2200 L/kg. Moreover, the CL free in [2] came to 830 mL/min/kg; in data set [3], 1300 mL/min/kg. Besides, in [6], the mean residence time (MRT) is 5 h.
As a reminder, the Vd is the apparent volume that relates the amount in the body to the concentration in plasma or blood. High values mean wide distribution into tissue, low ones little distribution into tissue. One may read the clearance as the rate of elimination divided by the concentration. `CCCNC(=O)C1(c2ccc(NC(=O)c3cccc(Cl)c3)cc2)CCC1` displayed an MRT in data set [1] of 0.7 h. Moreover, the CL free worked out at 4100 mL/min/kg in [7], 7200 mL/min/kg in data set [2] and 870 mL/min/kg in [3]. Also, the Drug metabolism entry in data set [8], in data set [10] and in [11] was “Metabolite_Detected” throughout. The same compound showed a Vdu in data set [9] of 180 L/kg. In data set [12], the volume of distribution (Vd) is 4.9 L/kg. Besides, the clearance in [13] came to 110 mL/min/kg.
Consider `CCCNC(=O)C1(c2ccc(NC(=O)c3ccc(F)c(C)c3)cc2)CCC1`, for which the CL free in data set [2] was 6200 mL/min/kg; in [3], 560 mL/min/kg.
Take `O=C(Nc1ccc(C2(C(=O)Nc3ccc(F)cc3)CCC2)cc1)c1cccc(Cl)c1`: the CL in data set [14] is 6000 mL/min/kg. This compound had an MRT in data set [1] of 4.3 h. The compound further showed a Vdu in data set [9] of 1100 L/kg. In addition, the CL free in [2] and in [3] was 2000 mL/min/kg in each case.
For `O=C(Nc1ccc([C@]2(C(=O)Nc3ccc(F)cc3)C[C@@H](O)C2)cc1)c1cccc(Cl)c1`, in data set [14], the CL stood at 590 mL/min/kg. Further, the MRT in [1] was determined as 3.2 h. The same compound displayed a Vdu in data set [9] of 99 L/kg. For the same compound, the CL free was under 280 mL/min/kg in [2] and 350 mL/min/kg in data set [3].
Turning to `O=C(Nc1ccc(C2(C(=O)Nc3ccc(F)cc3)COC2)cc1)c1cccc(Cl)c1`, the CL in [14] was determined as 1600 mL/min/kg. Besides, in data set [1], the MRT amounted to 4.8 h. For the same compound, in data set [9], the Vdu was 420 L/kg. Besides, the CL free in [2] came out at 250 mL/min/kg; in data set [3] it was 420 mL/min/kg.
As to `O=C(Nc1ccc(C2(C(=O)NC3CCOCC3)CCC2)cc1)c1cccc(Cl)c1`, the CL free in data set [2] was found to be 1700 mL/min/kg; in data set [3], 390 mL/min/kg.

These data come from ChEMBL document CHEMBL4602714, “Strategic Incorporation of Polarity in Heme-Displacing Inhibitors of Indoleamine-2,3-dioxygenase-1 (IDO1)” (ACS Med Chem Lett, 2020).
